The sample as a whole holds a higher share of hits than the screen did.
CDK5 p35 inh = blocks human CDK5/p35 kinase activity; inhibition, % at 10 µM; AID 488839; Recombinant CDK5/p35, ADP-Glo luminescence, 60 min; 0.01% of 330,000 active; Q00535+Q15078;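 active = highest replicate inhibition of at least 50% and at least 75% of replicates reaching 50%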
GSK3 alpha inh = blocks human GSK-3 alpha kinase. AID 2650. inhibition, % at 10 µM. P49840. 0.1% of 320,000 active. ADP-Glo luminescence, 60 min;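 active = more than half of replicates show inhibition above 20%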;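 note: GST-tagged GSK-3 alpha with peptide substrate and 25 µM ATP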
STK33 inh = blocks human STK33 kinase activity; Q9BYT3; purified STK33, MBP phosphorylation, ADP-Glo luminescence; inhibition, % at 10 µM; 0.073% of 320,000 active;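 active = inhibition at or above 25%, using the most active replicate where run in duplicate; inactive = inhibition below 25%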
DYRK1A inh = Dyrk1A (rat) kinase inhibition. 0.43% of 310,000 active. ADP-Glo luminescence, NFATc1 peptide. AID 504441. Q63470. inhibition, % at 12.5 µM; in the data active = inhibition above about 50%
GSK3beta inhib = inhibitors of human GSK3beta kinase; AID 2097; activity score (negative = inhibition), % at 10 µM; 0.038% of 300,000 active; GST-GSK3beta kinase, ADP-Glo luminescence, 60 min; active compounds read low;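 active = more than half of replicate wells score below -50%, meaning over 50% inhibition versus plate controls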
Target sequence (P49841 whole entry, looked up): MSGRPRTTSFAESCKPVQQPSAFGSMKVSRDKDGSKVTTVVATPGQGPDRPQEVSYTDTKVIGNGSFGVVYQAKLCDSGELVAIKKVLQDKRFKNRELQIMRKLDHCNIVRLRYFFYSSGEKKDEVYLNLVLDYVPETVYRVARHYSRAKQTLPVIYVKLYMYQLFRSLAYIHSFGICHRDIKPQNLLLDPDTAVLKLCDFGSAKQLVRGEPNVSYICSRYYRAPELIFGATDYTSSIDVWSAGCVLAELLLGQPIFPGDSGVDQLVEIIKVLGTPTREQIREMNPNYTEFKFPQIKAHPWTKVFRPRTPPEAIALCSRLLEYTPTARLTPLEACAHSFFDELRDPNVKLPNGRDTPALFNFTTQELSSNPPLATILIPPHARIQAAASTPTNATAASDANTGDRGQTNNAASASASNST
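Assay system: GST-fused GSK3beta enzyme, cell-free / Medium: Tris pH 7.5 buffer with MgCl2, DTT, BSA, heparin / Also added: peptide substrate plus 25 µM ATP (final) / Compound: 10 µM single point / Timing: kinase reaction with compound 60 min at room temperature / Detection: ADP-Glo luminescence / Benchmarks: DMSO neutral wells and GW8510 at 20 µM as positive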
Dyrk1A artifact = counter-screen for Dyrk1A inhibitors: ADP-Glo luciferase artifacts | shares compounds with DYRK1A inh | ADP-Glo luciferase artifact assay, no Dyrk1A, luminescence | AC50, µM (doses to about 12 µM) | 1,300 tested, under 10 active;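 active = fitted half-maximal dose AC50 no more than ten times the top valid tested dose, with luminescence dropping as dose rises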
Each line names hits and unclear results; the compound was inactive in the other large screens (follow-up assays come after a bar, where shown).

NC1=NC(=O)/C(=C\c2ccc(O)c([N+](=O)[O-])c2)S1	DYRK1A inh 79 | Dyrk1A artifact inactive
CN(C)CCNC(=O)c1cc2c(=O)n(C)c3ccccc3c2n1C	DYRK1A inh 53 (no result: GSK3 alpha inh) | Dyrk1A artifact inactive
Cc1c(C(=O)N2CCOCC2)c(S(=O)(=O)N2CCN(c3ccc(Cl)cc3)CC2)c(C)n1C	none
O=C(NCc1ccco1)c1sc2ccccc2c1Cl	DYRK1A inh 56 | Dyrk1A artifact inactive
COc1ccc(OCCSc2ncc(CO)n2C)cc1	none
NC(=O)c1cc2ccc(O)cc2oc1=Nc1ccccc1	DYRK1A inh 58 (no result: GSK3 alpha inh, STK33 inh) | Dyrk1A artifact inactive
C/C(=N/NC(=O)c1ccc(Br)s1)c1cccnc1	DYRK1A inh 51 | Dyrk1A artifact inactive
CCn1c2ccccc2c2cc(/C=N/O)ccc21	DYRK1A inh 80 | Dyrk1A artifact inactive
O=c1c2c(O)cc(O)cc2oc2c(O)ccc(O[C@H]3O[C@@H](CO)[C@H](O)[C@@H](O)[C@@H]3O)c12	DYRK1A inh 73 (no result: GSK3beta inhib) | Dyrk1A artifact inactive
COCCNC(=O)c1cc2c(=O)n(C)c3ccccc3c2n1C	none
COc1ccc(NC(=O)CSCC(=O)Nc2ccc(C)c(S(=O)(=O)N3CCCCCC3)c2)cc1	none
CCN1C(=O)CC(C(C)C)N(C2CCCC2)c2nc(Nc3ccc(C(=O)NC4CCN(C)CC4)cc3OC)ncc21 (centres undefined)	none (no result: GSK3 alpha inh, STK33 inh, GSK3beta inhib)
CC1CCc2nc(NC(=O)CN3CCOCC3)sc2C1 (centres undefined)	none
O=C1c2ccccc2C(=O)c2[nH]cnc21	DYRK1A inh 56 | Dyrk1A artifact inactive
COc1ccccc1CNC(=O)OCc1nccnc1C(=O)Nc1ccc(Br)cn1	none
CCCCNC(=S)Nc1ccc2cn[nH]c2c1	DYRK1A inh 81 (no result: GSK3 alpha inh, STK33 inh) | Dyrk1A artifact inactive
COc1ccc(OC)c(N=c2oc3cc(O)ccc3cc2C(N)=O)c1	DYRK1A inh 81 | Dyrk1A artifact inactive
Oc1ccc(/C=N/n2c(COc3ccccc3)n[nH]c2=S)c(O)c1	DYRK1A inh 67 | Dyrk1A artifact inactive
Cc1cc(C2C(=O)NC(=O)C2=O)c(C)cc1Br (centres undefined)	none (no result: GSK3 alpha inh, STK33 inh, DYRK1A inh, GSK3beta inhib)
O=C(COc1ccccc1[N+](=O)[O-])N/N=C/c1ccncc1	none
CSc1nnc(-c2cc3c(-c4ccccc4)nn(C)c3s2)n1C	DYRK1A inh 52 | Dyrk1A artifact inactive
COc1ccc(CN2CCN(Cc3csc(C(C)=O)c3)CC2CCO)c(C)c1C (centres undefined)	none (no result: GSK3 alpha inh)
Cc1cc(C(=O)O)cc(S(=O)(=O)Nc2c(C)nn(C)c2C)c1C	none (no result: DYRK1A inh, GSK3beta inhib)
O=C(Nc1nnc(CSCc2ccc(Cl)cc2)s1)c1cccc([N+](=O)[O-])c1	none
CCc1ccc(S(=O)(=O)/N=C2\C=C(Nc3cccc(C(=O)O)c3)C(=O)c3ccccc32)cc1	none
Cc1cccc(Nc2nc(N)c([N+](=O)[O-])c(N3CCC(C)CC3)n2)c1	DYRK1A inh 50 | Dyrk1A artifact inactive
NC(=O)c1cc2ccccc2oc1=NCc1ccccc1	DYRK1A inh 68 | Dyrk1A artifact inactive
CCN(CC)CCNC(=O)c1cc2c(=O)n(C)c3ccccc3c2n1C	DYRK1A inh 58 (no result: GSK3 alpha inh) | Dyrk1A artifact inactive
Cc1cccc(CS(=O)(=O)c2cn(CC(=O)N3CCOCC3)c3ccccc23)c1	none
CN1CCN(CCNC(=O)c2cc3c(=O)n(C)c4ccccc4c3n2C)CC1	DYRK1A inh 57 | Dyrk1A artifact inactive
O=C(Nc1ccc(Cl)cc1Cl)c1cccc(N2C(=O)C=CC2=O)c1	none
CCN(C(=O)COC(=O)CCNS(=O)(=O)c1ccccc1F)c1c(N)n(Cc2ccccc2)c(=O)[nH]c1=O	none (no result: GSK3beta inhib)
O=C1C2C(c3ccccc3)CC=CC2[C@H](c2ccoc2)N1Cc1ccccc1 (some centres undefined)	DYRK1A inh 60 | Dyrk1A artifact inactive
Cn1c2ccccc2c(=O)c2ccc(C#CC3(N)CCCCC3)cc21	DYRK1A inh 58 | Dyrk1A artifact inactive
COc1ccc(-n2c(Cn3c(=O)sc4ccccc43)nnc2SCC(=O)N2CCOCC2)cc1	DYRK1A inh 56 (no result: GSK3beta inhib) | Dyrk1A artifact inactive
CC(C)Oc1ccc(C2CNC(=O)C2)cc1 (centres undefined)	DYRK1A inh 54 | Dyrk1A artifact inactive
CCOc1ccc(NC(=S)N(CCc2c(C)[nH]c3ccccc23)Cc2ccco2)cc1	none
CN1C(=O)c2c(sc3c2CC(C)(C)SC3)N2CCN=C12	none (no result: GSK3 alpha inh, STK33 inh)
CCN(CC)CCCNC(=O)c1cc2c(=O)n(C)c3ccccc3c2n1C	DYRK1A inh 57 | Dyrk1A artifact inactive
CC(C(=O)NC(C)(C)C)N(Cc1cccs1)C(=O)CCN1CCc2ccccc21 (centres undefined)	none
COc1cc(/C=C2\CCC/C(=C\c3ccc(O)c(OC)c3)C2=O)ccc1O	none
O=C(O)COc1ccc(/C=C/c2ccc3cccc([N+](=O)[O-])c3n2)cc1	DYRK1A inh 66 (no result: GSK3 alpha inh, STK33 inh) | Dyrk1A artifact inactive
Cc1ccc(-c2nc3n(n2)Cc2ccccc2-3)cc1	none
Cc1c(NS(=O)(=O)c2ccc(Cl)c(C(=O)OCC(=O)NCc3ccco3)c2)c(=O)n(-c2ccccc2)n1C	none
O=C1/C(=C/c2ccc(O)c(O)c2)Oc2cc(O)ccc21	STK33 inh 46, DYRK1A inh 68 (no result: GSK3beta inhib) | Dyrk1A artifact inactive
COc1cc(/C=C2\Oc3cc(O)ccc3C2=O)ccc1O	GSK3 alpha inh 63, DYRK1A inh 93 | Dyrk1A artifact inactive
COc1cc(-c2oc3cc(O)cc(O)c3c(=O)c2O[C@@H]2O[C@H](COC3O[C@@H](C)[C@H](O)[C@@H](O)[C@H]3O)[C@@H](O)[C@H](O)[C@H]2O)ccc1O (some centres undefined)	DYRK1A inh 71 (no result: GSK3beta inhib) | Dyrk1A artifact inactive
COc1cccc(CN(C)C(=O)c2ccc(NC(=O)CC3SC(N4CCCC4)=NC3=O)cc2)c1OC (centres undefined)	none
COc1ccc2oc(=Nc3cc(F)ccc3F)c(C(N)=O)cc2c1	none
COc1cc(/C=C/c2ccc3cccc([N+](=O)[O-])c3n2)ccc1OCC(=O)O	none
CC1CCc2nc(NC(=O)CN3CCN(Cc4ccc5c(c4)OCO5)CC3)sc2C1 (centres undefined)	DYRK1A inh 55 | Dyrk1A artifact inactive
CCN(CC)CCNC(=O)c1ccc(NC(=O)Cc2ccc(OC)c(S(=O)(=O)N3CCOCC3)c2)cc1	none (no result: GSK3 alpha inh, STK33 inh, GSK3beta inhib)
COc1ccccc1NC(=O)c1ccc(Br)o1	none
CC1Cc2cc(/C=C3/SC(=S)NC3=O)ccc2O1 (centres undefined)	DYRK1A inh 84 | Dyrk1A artifact inactive
Oc1ccc(-c2nccc(-c3cccs3)n2)cc1	DYRK1A inh 61 | Dyrk1A artifact inactive
CCOC(=O)C1=C(C)OC(N)=C(C#N)C1c1cc2c(cc1Br)OCO2 (centres undefined)	DYRK1A inh 54 | Dyrk1A artifact inactive
CN(C)CCNC(=O)c1cc2c(s1)-c1ccccc1OC2	DYRK1A inh 68 | Dyrk1A artifact inactive
COc1ccc2c(c1)CCc1c-2n[nH]c1C(=O)O	DYRK1A inh 59 (no result: GSK3beta inhib) | Dyrk1A artifact inactive
O=C(c1cccnc1)N1CCCC(Nc2ccc(F)cc2)C1 (centres undefined)	none

High-throughput results (PubChem)
